The list is not random: actives were taken first. Their share in the collection is about 2.9%.
RanGTP-Imp inh = disruptors of Ran-importin-beta complex formation – biochemical, FRET, CFP-Ran, YFP-importin-beta, homogeneous, primary screen | AID 2216 | hit rate 1.1% among 300,000 | cell-free CFP-Ran/YFP-importin-beta FRET ratio | inhibition, % (concentration not given with the values);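 active means more than half of the replicate wells show a fall in the fluorescence ratio signal beyond about 16%, limit read from the data, passing the limit was not always enough; inconclusive means exactly half of the replicate wells pass the set limit; inactive means fewer than half of replicates pass the limit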;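 further: 0% = DMSO wells and 100% = Ran loaded with GDP instead of GTP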
Runt-SMMHC FRET = blocks binding of human RUNX1 Runt domain to CBFb-SMMHC; Q01196+Q13951; Cerulean-Runt/Venus-CBFb-SMMHC FRET ratio 530/480, 1 h; inhibition, % at 20 µM; hit rate 0.74% among 220,000; AID 1434;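 active means mean inhibition across duplicate retests at 20 µM reaching about 50%, limit read from the data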;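 further: 0% = DMSO wells and 100% = wells with excess untagged CBFb-SMMHC; inhibitors lower the FRET ratio by blocking Runt binding to CBFb-SMMHC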
Target sequence (Q01196 whole entry, looked up, the tested form may be a part): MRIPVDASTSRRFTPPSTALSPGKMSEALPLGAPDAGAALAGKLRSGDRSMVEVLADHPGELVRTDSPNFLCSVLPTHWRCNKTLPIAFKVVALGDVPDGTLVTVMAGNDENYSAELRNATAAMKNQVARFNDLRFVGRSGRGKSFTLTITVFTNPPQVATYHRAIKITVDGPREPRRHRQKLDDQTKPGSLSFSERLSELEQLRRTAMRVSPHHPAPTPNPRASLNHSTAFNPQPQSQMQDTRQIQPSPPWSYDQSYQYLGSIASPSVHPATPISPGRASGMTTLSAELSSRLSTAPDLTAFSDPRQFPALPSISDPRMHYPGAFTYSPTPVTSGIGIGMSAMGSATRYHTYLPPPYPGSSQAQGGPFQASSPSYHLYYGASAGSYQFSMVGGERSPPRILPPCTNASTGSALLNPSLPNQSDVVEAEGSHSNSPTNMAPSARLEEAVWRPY
Target sequence (Q13951 whole entry, looked up, the tested form may be a part): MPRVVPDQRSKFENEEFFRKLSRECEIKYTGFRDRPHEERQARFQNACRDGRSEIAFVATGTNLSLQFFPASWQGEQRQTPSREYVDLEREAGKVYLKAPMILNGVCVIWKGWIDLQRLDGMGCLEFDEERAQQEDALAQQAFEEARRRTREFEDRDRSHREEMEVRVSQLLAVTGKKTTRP
AI-2 QS modul = modulates the Vibrio harveyi AI-2 quorum sensing system; Vibrio harveyi JMH597 AI-2 luminescence/OD600 ratio, 9 h; hits give low values; strain lacks LuxN and CqsS sensors; 0 = neutral-control median; activity change, % at 7.5 µM; hit rate 0.4% among 300,000; in the data active means activity change below about -75%, passing the limit was not always enough; inconclusive means no clear call, values can overlap the other calls;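 further: luminescence divided by OD600 gain over 9 h not by final OD600 alone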
proKLK7 act = proKLK7 (human) activation, primary screen; purified proKLK7, EDANS-DABCYL substrate fluorescence; 100% is mature enzyme control, 0% vehicle; activation, % at 7 µM; AID 652039; P49862; hit rate 0.9% among 370,000;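 active means activation above the mean of all tested compounds plus 3 SD, computed per campaign excluding outliers beyond control limits, cut at about 13% in these data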
Runt-CBFb FRET = inhibitors of human RUNX1 Runt domain binding to CBFb; Q01196+Q13951; Cerulean-Runt/Venus-CBFb FRET ratio 530/480, 1 h; inhibition, % at 20 µM; hit rate 0.46% among 220,000; AID 1496;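 active means inhibition over about 50% at 20 µM in the single-dose screen, limit read from the data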;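 further: 0% = DMSO wells and 100% = excess unlabeled CBFb competitor control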
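Buffer or medium: Tris pH 7.5 buffer with BSA. Assay system: Cerulean-labeled Runt domain protein. Amount: each fluorescent fusion protein 100 nM. Read-out basis: loss of energy transfer signal. Incubation: 1 h compound exposure, room temperature. Probe or stimulus: Venus-CBFb binding partner, 100 nM. Detection: FRET, excitation 422 nm, emission at 530 and 480 nm.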
Wee1 stabilizer = human Wee1 degradation inhibition, primary screen; P30291; HeLa Luc-Wee1K328M stability, luciferase luminescence; 100% = proteasome inhibitor MG132 effect; reporter increase, % at 5 µM; hit rate 1.2% among 220,000; AID 1321;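 active means activation above the mean of all tested compounds plus 3 SD, set per screening run, cut at about 8.8% in these data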;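 further: cells exposed to compound for 20 h before luminescence read; 0% = DMSO alone and 100% = MG132 at 30 µM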
YIC counter = counter-screen YIC FRET for RanGTP-importin-beta inhibitors; shares compounds with RanGTP-Imp inh; Purified YIC probe, intramolecular FRET ratio YFP/CFP; IC50, µM; hit rate 40% among 1,000;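 active means fitted half-maximal inhibitory concentration no more than tenfold above the top dose tested; inconclusive means flat fit with 30 to 70% activity, or poor fit; inactive means half-maximal concentration beyond tenfold above the top dose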
Active calls of the source: *; ? = inconclusive; · = no result given.

SMILES | RanGTP-Imp inh | Runt-SMMHC FRET | AI-2 QS modul | proKLK7 act | Runt-CBFb FRET | Wee1 stabilizer | YIC counter
CS(=O)(=O)Nc1ccccc1-c1cccc2nccn12 | · | · | · | 2 | · | · | ·
Clc1cccc(-c2ccc(C=Nc3ccc(N4CCOCC4)cc3)o2)c1Cl | 23* | -2 | 0 | 1 | 7 | -1 | >50
CC(C)OC(=O)c1nnn(-c2nonc2N)c1CN1CCCCCC1 | 24* | -4 | 25 | 0 | -3 | -3 | >50
Cc1ccc(OCC(=O)N2CCCCCC2)c(C)c1 | 17* | 3 | 13 | 0 | -1 | 0 | >50
Cc1ccc(/C=C/C(=O)c2ccc(C)cc2)cc1 | -2 | 1 | -21 | 0 | -3 | 0 | ·
Cc1ccc(Nc2nc(N3CCOCC3)nc(N3CCOCC3)n2)cc1C | -2 | · | 15 | 0 | · | · | ·
C/C(CC(=O)Nc1ccc2c(c1)OCO2)=N\NC(=O)OC(C)(C)C | 0 | 3 | 14 | 1 | 1 | 6 | ·
Cc1ccc(C2=CC(c3ccccc3)n3ncnc3N2)c(C)c1 (configuration not stated) | 19* | · | 5 | 3 | · | · | >50
O=c1c2cc(NC(=S)N3CCC(N4CCCCC4)CC3)ccc2nc2n1CCCCC2 | 23* | -3 | 25 | 0 | 1 | 2 | >50
COc1cccc(NC(=O)CSc2ncc(S(=O)(=O)c3ccccc3)c(=O)[nH]2)c1 | 30* | 0 | 25 | -1 | -1 | 2 | >50
C=CCN1C(=O)/C(=C2/Sc3ccccc3N2CC)SC1=S | 17* | · | 16 | 0 | · | · | >50
N#CCCN(C(=O)Nc1ccc(Cl)cc1)c1ccccc1 | 96* | -4 | 18 | 0 | -1 | 2 | >50
Cn1c(=O)oc2cc(S(=O)(=O)NCCC(=O)N3CC=C(c4ccccc4)CC3)ccc21 | 18* | -3 | 4 | 0 | -1 | -2 | >50
CCC(C(=O)Nc1ccccc1N1CCCC1)c1cccc(Cl)c1 (configuration not stated) | · | · | · | 0 | · | · | ·
Cc1ccc(S(=O)(=O)N2[C@@H](CCO)OC[C@H]2C(C)C)cc1 | · | · | · | 0 | · | · | ·
COC(=O)/C=C/c1ccc2c(c1)OCO2 | 2 | 2 | -14 | -5 | 1 | 1 | ·
Cc1ccc2nc(C(O)C(O)c3nc4ccc(C)cc4[nH]3)[nH]c2c1 (configuration not stated) | -3 | 0 | 46 | 0 | 2 | -1 | ·
CC(=O)Nc1ccc(NC(=O)COc2ccc(-c3ccc(C#N)cc3)cc2)cc1 | -2 | · | · | -1 | · | · | ·
CCN1C(=O)/C(=C2\Sc3ccccc3N2CC)OC1=S | 21* | 12 | 0 | 0 | -6 | 4 | 36*
N#Cc1c(N)nc2c(c1-c1ccccc1)CCC2 | 29* | 15 | 11 | 4 | 5 | 1 | 9.8*
O=C(CCCn1ncn2c(cc3occc32)c1=O)NCc1ccccc1F | 3 | · | 37 | 0 | · | · | ·
C=CCn1c(C)c(C(C)=O)c(N2CCN(C(c3ccccc3)c3ccccc3)CC2)nc1=S | 30* | -1 | 17 | 0 | 1 | 1 | >50
CC(=O)c1c(NCCc2ccccc2)nc(=S)n(-c2ccccc2)c1C | 4 | 2 | -10 | 0 | 3 | 0 | ·
COc1ccc(-n2cnc3cc(NCc4cccs4)ccc32)cc1 | 19* | 1 | -24 | 0 | -1 | -1 | >50
CCn1c(SCc2nc(-c3ccccc3)no2)nnc1-c1cccs1 | 24* | 1 | -20 | -1 | -1 | -1 | >50
SMILES | RanGTP-Imp inh | Runt-SMMHC FRET | AI-2 QS modul | proKLK7 act | Runt-CBFb FRET | Wee1 stabilizer | YIC counter
CN(C)CCNC(=O)c1coc(=O)c(Br)c1 | -1 | 2 | 11 | -6 | -3 | 0 | ·
Nc1ccccc1C(=O)NNc1c2ccccc2nc2ccccc12 | 33* | 7 | 21 | 2 | 3 | 4 | >50
COC(=O)c1ccc(NC(=O)C(=O)N2CCN(C(=S)Nc3ccccc3OC)CC2)cc1 | 20* | 3 | -7 | 0 | -1 | 7 | >50
Cc1ccc(-c2cc(C(=O)NC3=NCCS3)c3cc(Br)ccc3n2)o1 | 0 | 6 | 14 | · | 9 | 0 | ·
CC(=O)OCCc1[nH]c2ccccc2c1C | 2 | · | 18 | 0 | · | · | ·
Fc1ccccc1/C=N/Nc1nc2ccccc2o1 | 2 | · | 16 | -1 | · | · | ·
Cc1c(C(=O)c2ccccc2)c(=O)n(C)c(=O)n1C | 2 | 4 | 1 | 0 | -1 | 0 | ·
COc1ccc(Br)cc1/C=C/C(=O)NC(=S)Nc1ccc(CN2CCOCC2)cc1 | 50* | · | 22 | -1 | · | · | >50
COc1ccc(N=c2oc3ccccc3cc2C(=O)Nc2ccccn2)cc1OC | 6 | · | 21 | · | · | 1 | ·
CCc1cccc(CC)c1NC(=S)NCc1nc2ccccc2[nH]1 | 6 | 3 | 19 | 0 | 1 | -1 | ·
NS(=O)(=O)c1ccc(CCNC(=O)C(=O)c2c[nH]c3ccccc23)cc1 | 17* | 1 | 32 | 1 | -2 | -1 | >50
O=C(O)c1ccccc1C(=O)Nc1ccc(Br)c2cccnc12 | 17* | 4 | 17 | 0 | 16 | 3 | >50
CC(C)C[C@H]1COc2cc(N3CCSCC3)ccc2S(=O)(=O)N1C | · | · | · | 0 | · | · | ·
Cc1nc2ccc(NC(=O)c3ccc(F)cc3F)cc2c(=O)[nH]1 | · | · | · | 0 | · | · | ·
Cc1cccc(C)c1N1CCN(S(=O)(=O)c2ccc(F)cc2)CC1 | 19* | -1 | -3 | 0 | 0 | 1 | >50
C/C(=N\NC(=O)c1c(C)nc2ccccn12)c1ccc(O)cc1O | 21* | · | 29 | 0 | · | · | 48*
Cc1ccc(N(CC(=O)NCCc2ccccc2)C(=O)CCC(=O)Nc2cc(C)ccn2)cc1 | -2 | · | 7 | 0 | · | · | ·
O=C(NCCc1ccccc1Cl)[C@@H]1CCCN1C(=O)[C@H](Cc1cccnc1)NC(=O)N1CCOCC1 | · | · | · | 1 | · | · | ·
C[C@H]1COc2cccc(N3CCSCC3)c2S(=O)(=O)N1 | · | · | · | 1 | · | · | ·
